# Reference: publication PMC11529803 (Medicinal chemistry research : an international journal for …, 2024)
# Where a name gives a salt, the structure may show the parent alone.
# Assays:
# [1] = L-cystine crystallization inhibition assay; conditions: for EC50 relative to parent LH708: metabolites of LH708
# Method in brief: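 Supersaturated L-cystine solution was held with test compound over a concentration range for 72 h at 20 °C, then centrifuged at 14,000 rpm for 10 min at room temperature. Supernatant was diluted 10-fold in water and run in triplicate: potassium cyanide in PBS pH 7.4, 25 min shaking, then sodium nitroprusside, with absorbance read at 530 nm. Cystine was read off a standard curve; EC50 came from nonlinear regression.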
# [2] = Crystal growth inhibition by in situ atomic force microscopy; conditions: in situ AFM on {0001} growth hillocks
# Method in brief: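 Real-time in situ AFM in a fluid cell on hexagonal L-cystine crystals grown from aqueous supersaturated solution (pH 6.3), filtered and air-dried. Surface regenerated for 20 min by flowing supersaturated 2 mM cystine at 20 mL/h. Velocities of {1010} steps on the {0001} basal plane were measured without inhibitor (Vo), then with test compound at 15, 30 and 45 µM under identical conditions.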
# [3] = In vivo metabolism and pharmacokinetics of LH708; set-up: species or system Slc3a1 KO male mice
# [4] = test system: Slc3a1-knockout mouse model of cystinuria; conditions: after oral gavage; cited from earlier work
# [5] = cited from earlier work
compound,measurement,setting,value
"Cl.Cl.Cl.Cl.N[C@@H](CSSC[C@H](N)C(=O)N1CCN(c2ccccc2)CC1)C(=O)N1CCN(c2ccccc2)CC1 [Compound 3e, L-Cystine bis(N′-phenylpiperazide) tetrahydrochloride]",decrease in L-cystine crystallization inhibition activity,[1]; relative to LH708 (N4-methyl),> 10 fold
"N[C@@H](CSSC[C@H](N)C(=O)N1CCNCC1)C(=O)N1CCNCC1 [Compound 3a, L-Cystine bis(piperazide) tetrahydrochloride]",EC50 relative to parent LH708,[1],≤ 2 fold
same,L-cystine crystal growth inhibition (step roughening and decrease of {1010} step velocity),[2],less effective than the other two compounds
"CN1CCN(C(=O)[C@@H](N)CSSC[C@H](N)C(=O)N2CCN(C)CC2)CC1 [Compound 2, L-cystine bis(N′-methylpiperazide)]",plasma half-life,[3]; after LH708 single dose 150 μmol/kg,~ 10 min
same,main metabolic pathway,"[3]; single iv or oral dose of LH708, plasma and urine",disulfide exchange
same,prevention of L-cystine stone formation,[4],active
same,chemical and metabolic stability compared with L-CDME (1),[5],chemically and metabolically more stable
"Cl.Cl.N[C@@H](CSSC[C@H](N)C(=O)NCCN1CCCC1=O)C(=O)NCCN1CCCC1=O [Compound 4e, L-Cystine bis(N′-pyrrolidin-2-one ethyleneamide) dihydrochloride]",L-cystine crystallization inhibition activity (in words),[1],lost almost all of its crystallization inhibition activity
"CN1CCN(C(=O)[C@@H](N)CSSC[C@H](N)C(=O)O)CC1.Cl.Cl.Cl [Compound 25, S-(((R)-2-Amino-3-(4-methylpiperazin-1-yl)-3-oxopropyl)thio)-L-cysteine trihydrochloride]",EC50 relative to parent LH708,[1],≤ 2 fold
"Cl.Cl.Cl.Cl.N[C@@H](CSSC[C@H](N)C(=O)N1CCCC12CCNCC2)C(=O)N1CCCC12CCNCC2 [Compound 3j, L-Cystine bis(1,8-diazaspiro[4.5]decan-1-yl) tetrahydrochloride]",reduction in L-cystine crystallization inhibition,[1]; relative to structure isomer 3i,~5 fold
